ChEMBL document CHEMBL4321860, “Disrupting the Conserved Salt Bridge in the Trimerization of Influenza A Nucleoprotein” (J Med Chem, 2020)
Activity calls are given as the source filed them. The rule behind the calls is not given here.

Legend:
[1] = Inhibition of nucleoprotein trimerization in recombinant Influenza A virus A/WSN/1933 (H1N1) infected in MDCK cells assessed as reduction in reduction in E339(carboxyl group)-R416(guanidino group) interaction by measuring virus-induced cytopathic effect after 48 hrs by CellTiter 96 AQueous non-radioactive cell proliferation assay; format: cell-based
How it was run: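 CPE protection assay. Virus at 100 TCID₅₀ is mixed 1:1 with compound at varied concentrations and added to MDCK cells (1 × 10⁵ cells/mL). After 48 h at 37 °C/5% CO₂, CPE is read with CellTiter 96 AQueous reagent. EC₅₀, the concentration giving 50% protection from CPE, is obtained by fitting percent CPE against concentration.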

[2] = Cytotoxicity against dog MDCK cells after 48 hrs by CellTiter 96 AQueous non-radioactive cell proliferation assay; format: cell-based, Canis lupus familiaris
How it was run: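 MDCK cells, grown in DMEM with 10% FBS and penicillin−streptomycin at 37 °C/5% CO₂, seeded at 1 × 10⁵ cells/mL and exposed to varied compound concentrations without virus. Incubated 48 h at 37 °C under 5% CO₂, then read with CellTiter 96 AQueous (MTS) reagent. CC₅₀ is the 50% cytotoxic concentration from the curve fit.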

Influenza A virus [3] = assay: Antiviral activity against Influenza A virus A/WSN/1933 (H1N1) infected in BALB/c mouse assessed as increase in animal body weight at 20 mg/kg/day, ip administered for 5 days and measured after 10 days post infection; format: functional, organism-based
How it was run: (§1)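 Female BALB/c mice (18−20 g), quarantined 48−72 h, anesthetized i.p. (zoletil or ketamine/xylazine). Drug in PBS with 40% PEG 400 given i.p. twice daily for 5 days. Intranasal virus challenge (25 μL, 2X mouse LD₅₀) 4 h after first dose. Vehicle-only controls on the same schedule; 10 mice/group. Survival and body weight recorded daily for 14 days.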

[4] = Aqueous solubility of compound; format: physicochemical; conditions: buffer
Influenza A virus [5] = assay: Antiviral activity against Influenza A virus A/WSN/1933 (H1N1) infected in BALB/c mouse assessed as animal survival rate at 20 mg/kg/day, ip administered for 5 days and measured after 14 days relative to control; format: functional; how it was run: as §1

| SMILES | EC50 [1] [µM] | CC50 at 48 h [2] [µM] | Activity (Influenza A virus [3]) | solubility [4] | Activity (Influenza A virus [5]) [%] |
| --- | --- | --- | --- | --- | --- |
| CCOCCCNC(=O)c1csc(Nc2ccc(Cl)c(Cl)c2)n1 | 0.2 | > 100 | – | – | – |
| CCOCCCNC(=O)c1csc(Nc2ccc(Cl)c(C)c2)n1 | 1 | 52 | – | – | – |
| O=C(NCCCN1CCOCC1)c1csc(Nc2cc(F)c(Cl)c(F)c2)n1 | 0.8 | 52 | – | – | – |
| CCOCCCNC(=O)c1csc(Nc2cc(F)c(Cl)c(F)c2)n1 [listing 1 of 2 here] | – | – | Active | – | – |
| CC(C)OCCCNC(=O)c1csc(Nc2cc(Cl)c(Cl)c(Cl)c2)n1 | 0.6 | > 100 | – | – | – |
| CCOCCCNC(=O)c1csc(Nc2cc(F)c(Cl)c(F)c2)n1 [listing 2 of 2 here] | 0.12 | > 100 | – | Insoluble | – |
| CC(C)OCCCNC(=O)c1csc(Nc2cc(F)c(Cl)c(F)c2)n1 [listing 1 of 2 here] | – | – | Active | – | – |
| CCOCCCNC(=O)c1csc(Nc2ccc(Cl)c(F)c2)n1 | 0.6 | > 100 | – | – | – |
| Cc1cc(Nc2nc(C(=O)NCCCOC(C)C)cs2)cc(C)c1Cl | 1.3 | > 100 | – | – | – |
| O=C(NCCCN1CCOCC1)c1csc(Nc2ccc(Cl)c(Cl)c2)n1 | 2.7 | 35.6 | – | – | – |
| CCOCCCNC(=O)c1csc(Nc2ccc(Cl)cc2)n1 | 1.3 | > 100 | – | – | – |
| CCOCCCNC(=O)c1csc(Nc2cc(C)c(Cl)c(C)c2)n1 | 2.3 | > 100 | – | – | – |
| Cc1cc(Nc2nc(C(=O)NCCCN3CCOCC3)cs2)ccc1Cl | 3.7 | 47 | – | – | – |
| CC(C)OCCCNC(=O)c1csc(Nc2ccc(Cl)c(Cl)c2)n1 | 0.7 | 100 | – | – | – |
| CC(C)OCCCNC(=O)c1csc(Nc2ccc(Cl)c(F)c2)n1 | 0.5 | > 100 | – | – | – |
| CC(C)OCCCNC(=O)c1csc(Nc2cc(F)c(Cl)c(F)c2)n1 [listing 2 of 2 here] | 0.11 | > 100 | – | Insoluble | – |
| CC(C)OCCCNC(=O)c1csc(Nc2cc(F)c(Cl)c(F)c2)n1.O=S(=O)(O)O.O=S(=O)(O)O | – | – | – | – | 30 |
| Cc1cc(Nc2nc(C(=O)NCCCN3CCOCC3)cs2)cc(C)c1Cl | 3.1 | 45.7 | – | – | – |
| O=C(NCCCN1CCOCC1)c1csc(Nc2ccc(Cl)cc2)n1 | 3.1 | > 100 | – | – | – |
| O=C(NCCCN1CCOCC1)c1csc(Nc2ccc(Cl)c(F)c2)n1 | 3.2 | 45 | – | – | – |
| O=C(NCCCN1CCOCC1)c1csc(Nc2cc(Cl)c(Cl)c(Cl)c2)n1 | 1.5 | 41 | – | – | – |
| CCOCCCNC(=O)c1csc(Nc2cc(Cl)c(Cl)c(Cl)c2)n1 | 0.4 | > 100 | – | – | – |
| Cc1cc(Nc2nc(C(=O)NCCCOC(C)C)cs2)ccc1Cl | 1.2 | > 100 | – | – | – |
| CCOCCCNC(=O)c1csc(Nc2cc(F)c(Cl)c(F)c2)n1.CS(=O)(=O)O.CS(=O)(=O)O | – | – | – | – | 70 |
| CC(C)OCCCNC(=O)c1csc(Nc2ccc(Cl)cc2)n1 | 1.2 | > 100 | – | – | – |
